# Experimental data gathered from unrelated publications.
# TEC: Tyrosine-protein kinase Tec (TEC, Homo sapiens, UniProt P42680)
# TEC phosphorylated: Tyrosine-protein kinase Tec, phosphorylated (TEC, Homo sapiens, UniProt P42680)
SMILES,target,observed,mode,method,concentration,measurement,value
O=C(Nc1cnn(-c2csc(C(=O)NC3COC3)c2)c1)Nc1c(F)cccc1Cl,TEC,enzyme activity,inhibitor,,5 µM,remaining activity,97.7%
CC(=O)N1CCC(c2ccc(C(=O)NC(=N)N)cc2C(F)(F)F)CC1,TEC,binding,,competition with immobilised ligand,1 µM,remaining binding,100%
Cc1ccc(C(=O)Nc2ccc(CN3CCN(C)CC3)c(C(F)(F)F)c2)cc1C#Cc1cnc2cccnn12,TEC,enzyme activity,,,23.5 nM,remaining activity,84%
NS(=O)(=O)c1cc(NC(=O)C2(c3ccccc3Cl)CC2)ccc1Oc1cccc(Cl)c1,TEC,binding,,competition with immobilised ligand,1 µM,remaining binding,81%
Oc1cccc(-c2nc(N3CCOCC3)c3oc4ncccc4c3n2)c1,TEC,cell-free assay,,,0.5 µM,remaining signal,113%
CN1CC(Oc2cnc(C#N)cc2-c2ccn3nc(NC(=O)C4CC4)cc3c2)C1,TEC phosphorylated,enzyme activity,inhibitor,,1 µM,inhibition,25%
C[S+]([O-])c1ccc(-c2nc(-c3ccncc3)c(-c3ccc(F)cc3)[nH]2)cc1 (centres unmarked),TEC,cell-free assay,,,0.5 µM,remaining signal,113%
CN(c1ccnc(CNc2nc(Nc3ccc4c(c3)CC(=O)N4)ncc2C(F)(F)F)n1)S(C)(=O)=O,TEC,cell-free assay,,competition with immobilised ligand,1 µM,remaining binding,100%
COc1cc(Cl)c(C(=O)N[C@@H](CN[C@H]2CC[C@@H](N)CC2)Cc2ccc(C#N)cc2)cc1-c1ccc(CN[C@H](C)c2ccc(C)cc2)o1,TEC phosphorylated,enzyme activity,inhibitor,,1 µM,remaining activity,90%
N#CCCc1ccc2c(c1)-c1[nH]c3ccc([N+](=O)[O-])cc3c1CC(=O)N2,TEC,cell-free assay,,,0.5 µM,remaining signal,120%
CCOc1cc(-c2nncn2C)ccc1Nc1ncc2cc(C)nc(NCC(C)(C)C)c2n1,TEC,cell-free assay,,TR-FRET,1 µM,inhibition,≤ 15%
CC(=O)C1=C(C)N(c2cccc(C(F)(F)F)c2)C(=O)N[C@@H]1c1ccc(C#N)nc1,TEC,binding,,competition with immobilised ligand,1 µM,remaining binding,100%
Cc1ccc(C(=O)NCc2ccsc2)cc1C#Cc1cn(C(C)C)c2ncnc(N)c12,TEC phosphorylated,enzyme activity,inhibitor,,1 µM,activity vs control,107%
Nc1c(C(=O)NCc2ccc(C(=O)NCCCC3CCCCC3)cc2)cnn1-c1ccccc1,TEC,cell-free assay,,competition with immobilised ligand,0.1 µM,remaining binding,100%
CCCS(=O)(=O)Nc1ccc(F)c(C(=O)c2c[nH]c3ncc(-c4ccc(Cl)cc4)cc23)c1F,TEC,enzyme activity,inhibitor,,1 µM,inhibition,< 10%
CC/C(=N\NC(=O)NCc1cccc(O)c1)c1ccc(O)c(C)c1O,TEC,enzyme activity,inhibitor,,0.1 µM,inhibition,0.2%
O=C(N[C@@H](C1CC1)C(F)(F)F)c1cc(-c2cnn3cc(-c4ccc(F)cc4)cnc23)cs1,TEC,enzyme activity,inhibitor,radiometric,40 nM,inhibition,0%
CC(C)(O)[C@H]1CC[C@H](Nc2ccc3ncc(-c4cccc(C(F)(F)F)c4)n3n2)CC1,TEC,enzyme activity,inhibitor,,1 µM,remaining activity,104%
C[C@@H]1CN(c2cc(-c3nn(C)c4ccc(OC5(C)CC5)cc34)ncn2)C[C@H](C)O1,TEC,cell-free assay,,competition with immobilised ligand,1 µM,remaining binding,100%
CC(C)(C)c1nc(-c2cccc(NS(=O)(=O)c3c(F)cccc3F)c2F)c(-c2ccnc(N)n2)s1,TEC,enzyme activity,inhibitor,radiometric,1 µM,remaining activity,87%
